Results taken from ChEMBL document CHEMBL1121810, “Antihypertensive activity of 6-arylpyrido[2,3-d]pyrimidin-7-amine derivatives” (1981).

What was measured:
Assay type in all cases: functional
Rattus norvegicus [1] = assay: Maximum percent decrease in heart rate of spontaneously hypertensive rats, 8 hr after peroral administration of 50 mg/kg of compound; conditions: route oral
Method in brief: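 Conscious male SHR (Kyoto-Wistar origin, 22-24 weeks, 250-350 g; mean BP >150 mmHg, pulse pressure >25 mmHg) with indwelling catheters, ~0.8 mL heparinized saline/day. Dosed by gavage as a 4% gum acacia suspension, 2 mL/kg, free-base doses, 3-4 rats per group. Heart rate was derived from the pulsatile pressure signal, sampled 3 min every 30 min, and 30-min means were compared with pretreatment values.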

Rattus norvegicus [2] = assay: Effect on heart rate of spontaneously hypertensive rats, 10 hr after peroral administration at 50 mg/kg; conditions: route oral
Method in brief: (§1)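 Heart rate was derived from the pulsatile arterial pressure signal in conscious catheterized male SHR (22-24 weeks, 250-350 g), with continuous monitoring sampled 3 min per 30 min. Drug was given by gavage as a 4% gum acacia suspension at 2 mL/kg, dose as free base, to groups of 3-4 rats with mean pressure >150 mmHg. Individual 30-min means were compared with pretreatment values.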

Rattus norvegicus [3] = assay: Effect on heart rate of spontaneously hypertensive rats, 24 hr after peroral administration at 50 mg/kg; conditions: route oral; method in brief: as §1
Rattus norvegicus [4] = assay: Effect on heart rate of spontaneously hypertensive rats, 2 hr after peroral administration at 50 mg/kg; conditions: route oral; method in brief: as §1
Rattus norvegicus [5] = assay: Maximum percent decrease in heart rate of spontaneously hypertensive rats, 4 hours after peroral administration of 50 mg/kg of compound; conditions: route oral; method in brief: as §1
Rattus norvegicus [6] = assay: Maximum percent decrease in heart rate of spontaneously hypertensive rats, 10 hours after peroral administration of 50 mg/kg of compound; conditions: route oral; method in brief: as §1
Rattus norvegicus [7] = assay: Effect on heart rate of spontaneously hypertensive rats, 10 hr after peroral administration of 10 mg/kg of compound; conditions: route oral; method in brief: as §1
Rattus norvegicus [8] = assay: Effect on heart rate of spontaneously hypertensive rats, 10 hr after peroral administration of 3 mg/kg of compound; conditions: route oral; method in brief: as §1
Rattus norvegicus [9] = assay: Effect on heart rate of spontaneously hypertensive rats, 24 hr after peroral administration of 10 mg/kg of compound; conditions: route oral; method in brief: as §1
Rattus norvegicus [10] = assay: Effect on heart rate of spontaneously hypertensive rats, 24 hr after peroral administration of 3 mg/kg of compound; conditions: route oral; method in brief: as §1
Rattus norvegicus [11] = assay: Effect on heart rate of spontaneously hypertensive rats, 2 hr after peroral administration of 10 mg/kg of compound; conditions: route oral; method in brief: as §1
Rattus norvegicus [12] = assay: Effect on heart rate of spontaneously hypertensive rats, 2 hr after peroral administration of 3 mg/kg of compound; conditions: route oral; method in brief: as §1
Rattus norvegicus [13] = organism: Rattus norvegicus; assay: Dose required to lower blood pressure by 30mmHg, 5-h post treatment
Method in brief: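 Conscious male SHR (22-24 weeks, 250-350 g) with indwelling catheters for continuous blood pressure and heart rate monitoring; only rats with mean pressure >150 mmHg and pulse pressure >25 mmHg were used. Oral gavage of a suspension in 4% gum acacia (2 mL/kg), doses as free base, groups of 3-4. Mean pressure was sampled 3 min per 30 min and compared with pretreatment; the value is the dose lowering pressure by 30 mmHg at 5 h.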

Rattus norvegicus [14] = assay: Maximum percent decrease in heart rate of spontaneously hypertensive rats, 24 hours after peroral administration of 50 mg/kg of compound; conditions: route oral; method in brief: as §1
Rattus norvegicus [15] = assay: (§2) Max effect on heart rate of spontaneously hypertensive rats, 3-5 hr after peroral administration of 3 mg/kg of compound; conditions: route oral; method in brief: as §1
Rattus norvegicus [16] = assay: Max effect on heart rate of spontaneously hypertensive rats, 3-5 hr after peroral administration of 10 mg/kg of compound; conditions: route oral; method in brief: as §1
Rattus norvegicus [17] = assay: Max effect on heart rate of spontaneously hypertensive rats, 3-5 hr after peroral administration of 10 mg/kg of compound; significant decrease observed on 2nd and 3rd days; conditions: route oral; method in brief: as §1
Rattus norvegicus [18] = assay: as §2; conditions: route oral; method in brief: as §1; remark: listed apart in the source
Rattus norvegicus [19] = assay: Max effect on heart rate of spontaneously hypertensive rats, 3-5 hr after peroral administration of 3 mg/kg of compound; significant decrease observed on 2nd and 3rd days; conditions: route oral; method in brief: as §1
Rattus norvegicus [20] = assay: Effect on heart rate of spontaneously hypertensive rats,24hours after peroral administration of 10 mg/kg of compound; conditions: route oral; method in brief: as §1

| SMILES | Activity rating (Rattus norvegicus [2]) | Activity rating (Rattus norvegicus [3]) | Activity rating (Rattus norvegicus [4]) | Activity rating (Rattus norvegicus [7]) | Activity rating (Rattus norvegicus [11]) | Decrease (Rattus norvegicus [14]) | also measured |
| --- | --- | --- | --- | --- | --- | --- | --- |
| Cc1ncc2cc(-c3ccccc3Cl)c(N)nc2n1 | 1 | 1 | 0 | – | – | – | Decrease (Rattus norvegicus [1]): 16% |
| Cc1ncc2cc(-c3ccccc3C)c(N)nc2n1 | 1 | 1 | 1 | – | – | – | Decrease (Rattus norvegicus [5]): 22% |
| Cc1ncc2cc(-c3c(Cl)cccc3Cl)c(N)nc2n1 | 3 | 3 | 1 | 1 | 1 | – | Decrease (Rattus norvegicus [6]): 32%; Activity rating (Rattus norvegicus [8]): 1; Activity rating (Rattus norvegicus [9]): 1; Activity rating (Rattus norvegicus [10]): 1; Activity rating (Rattus norvegicus [12]): 1; ED30 (Rattus norvegicus [13]): 17 mg/kg; LD50 (Rattus norvegicus [13]): > 7000 mg/kg |
| Nc1nc2ncncc2cc1-c1c(Cl)cccc1Cl | 0 | 2 | 0 | – | – | 22% | Activity rating (Rattus norvegicus [15]): 0; Activity rating (Rattus norvegicus [16]): 0; Activity rating (Rattus norvegicus [17]): 0; Activity rating (Rattus norvegicus [18]): 0; Activity rating (Rattus norvegicus [19]): 0 |
| Nc1ncc2cc(-c3c(Cl)cccc3Cl)c(N)nc2n1 | 1 | 2 | 0 | 0 | 0 | 18% | Activity rating (Rattus norvegicus [20]): 1 |
